Laboratory results published in ChEMBL document CHEMBL4014341, “Discovery of a Human Neuromedin U Receptor 1-Selective Hexapeptide Agonist with Enhanced Serum Stability” (J Med Chem, 2017).
Calls of active or inactive are those of the source. The calls are words filed in the database; no cut-off is given here. Square brackets hold non-standard residues; d marks the D form. Peptide text beside a SMILES is read from it. * marks the point of attachment. Phe(4-NO2) = N[C@@H](Cc1ccc([N+](=O)[O-])cc1)C(=O)O; Phe(4-CF3) = N[C@@H](Cc1ccc(C(F)(F)F)cc1)C(=O)O; Bpa = N[C@@H](Cc1ccc(C(=O)c2ccccc2)cc1)C(=O)O; Bip = N[C@@H](Cc1ccc(-c2ccccc2)cc1)C(=O)O; Phe(4-Br) = N[C@@H](Cc1ccc(Br)cc1)C(=O)O; Phe(4-CN) = N#Cc1ccc(C[C@H](N)C(=O)O)cc1; Phe(4-Cl) = N[C@@H](Cc1ccc(Cl)cc1)C(=O)O; αMeW = C[C@](N)(Cc1c[nH]c2ccccc12)C(=O)O; Dip = N[C@H](C(=O)O)C(c1ccccc1)c1ccccc1; Phe(3-F) = N[C@@H](Cc1cccc(F)c1)C(=O)O; 1Nal = N[C@@H](Cc1cccc2ccccc12)C(=O)O; Phe(2-F) = N[C@@H](Cc1ccccc1F)C(=O)O; Bta = N[C@@H](Cc1csc2ccccc12)C(=O)O; Acetyl(2-thienyl) = O=C(Cc1cccs1)*

Tests used:
Serum = experiment: Drug level in rat serum treated with (S)-2-((S)-2-((S)-1-((S)-2-((S)-2-((S)-3-(1H-indol-3-yl)-2-(2-(thiophen-2-yl)acetamido)propanamido)-3-(1H-indol-2-yl)propanamido)-5-guanidinopentanoyl)pyrrolidine-2-carboxamido)-5-guanidinopentanamido)succinamide at 1 mM after 120 mins by RP-HPLC analysis; type: ADME, cell-free; conditions: 2 h, 1000 µM
Neuromedin-U receptor 1 = molecular target: T1, Neuromedin-U receptor 1 (Mus musculus, UniProt O55040); experiment: Agonist activity at mouse NMUR1 expressed in HEK293 cells assessed as induction of calcium mobilization after 18 hrs by Fluo-4 AM dye based FLIPR assay; type: functional, cell-based
T1 sequence (O55040 whole entry): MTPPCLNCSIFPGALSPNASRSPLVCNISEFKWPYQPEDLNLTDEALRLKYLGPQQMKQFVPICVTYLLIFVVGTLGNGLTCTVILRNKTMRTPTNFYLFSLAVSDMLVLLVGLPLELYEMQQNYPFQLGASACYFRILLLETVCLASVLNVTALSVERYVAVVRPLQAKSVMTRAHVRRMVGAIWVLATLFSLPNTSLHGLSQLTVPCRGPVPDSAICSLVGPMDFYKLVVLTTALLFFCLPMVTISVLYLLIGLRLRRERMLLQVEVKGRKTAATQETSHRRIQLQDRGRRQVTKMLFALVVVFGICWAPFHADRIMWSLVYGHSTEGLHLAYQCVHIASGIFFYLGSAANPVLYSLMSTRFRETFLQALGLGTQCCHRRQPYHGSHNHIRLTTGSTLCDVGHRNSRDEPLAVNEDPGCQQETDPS

Rattus norvegicus = organism: Rattus norvegicus; experiment: Stability in rat serum at 1 mM at 120 mins by RP-HPLC/MS analysis
[1] = molecular target: Neuromedin-U receptor 2 (Homo sapiens) (UniProt Q9GZQ4); experiment: Agonist activity at human NMUR2 expressed in CHO cells assessed as induction of Ca2+ flux at 10 nM after 18 hrs by Fluo-4 AM dye based FLIPR assay relative to NMU; type: functional, cell-based
How it was run: (§1)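 Human NMUR1 or NMUR2 stably expressed in CHO cells was assayed by Fluo-4 AM (4 μM, 40 min) FLIPR calcium flux, with cells seeded 18 h before. Peptides were tested at single concentrations of 0.1, 10 or 100 nM. Maximal response is expressed as % of hNMU at 1000 nM (=100%).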

[2] = molecular target: T2, Neuromedin-U receptor 1 (Homo sapiens) (UniProt Q9HB89); experiment: Agonist activity at human NMUR1 expressed in CHO cells assessed as induction of Ca2+ flux at 0.1 nM after 18 hrs by Fluo-4 AM dye based FLIPR assay relative to NMU; type: functional, cell-based; how it was run: as §1
T2 sequence (whole entry): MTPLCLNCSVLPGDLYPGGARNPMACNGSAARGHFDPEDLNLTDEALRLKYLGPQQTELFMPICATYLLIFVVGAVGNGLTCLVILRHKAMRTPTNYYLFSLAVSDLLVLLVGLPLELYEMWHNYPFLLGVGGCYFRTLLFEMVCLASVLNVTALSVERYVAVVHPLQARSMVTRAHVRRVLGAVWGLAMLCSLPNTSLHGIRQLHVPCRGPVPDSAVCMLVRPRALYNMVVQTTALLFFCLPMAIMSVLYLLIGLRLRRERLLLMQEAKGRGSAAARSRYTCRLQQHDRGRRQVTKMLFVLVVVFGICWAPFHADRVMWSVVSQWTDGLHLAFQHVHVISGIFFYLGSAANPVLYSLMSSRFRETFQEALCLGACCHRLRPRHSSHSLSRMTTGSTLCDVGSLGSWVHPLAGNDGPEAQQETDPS

[3] = molecular target: T2, Neuromedin-U receptor 1 (Homo sapiens); experiment: Agonist activity at human NMUR1 expressed in CHO cells assessed as induction of Ca2+ flux at 0.1 to 10 nM after 18 hrs by Fluo-4 AM dye based FLIPR assay relative to NMU; type: functional, cell-based; how it was run: as §1
[4] = molecular target: Neuromedin-U receptor 2 (Homo sapiens) (UniProt Q9GZQ4); experiment: Agonist activity at human NMUR2 expressed in CHO cells assessed as induction of Ca2+ flux at 100 nM after 18 hrs by Fluo-4 AM dye based FLIPR assay relative to NMU; type: functional, cell-based; how it was run: as §1
[5] = molecular target: T2, Neuromedin-U receptor 1 (Homo sapiens); experiment: Agonist activity at human NMUR1 expressed in CHO cells assessed as induction of Ca2+ flux at 100 nM after 18 hrs by Fluo-4 AM dye based FLIPR assay relative to NMU; type: functional, cell-based; how it was run: as §1
[6] = molecular target: Neuromedin-U receptor 2 (Homo sapiens) (UniProt Q9GZQ4); experiment: Agonist activity at human NMUR2 expressed in CHO cells assessed as induction of Ca2+ flux at 0.1 to 10 nM after 18 hrs by Fluo-4 AM dye based FLIPR assay relative to NMU; type: functional, cell-based; how it was run: as §1
Prothrombin = Prothrombin (Homo sapiens, UniProt P00734); experiment: Drug metabolism in human serum treated with (S)-2-((S)-1-((S)-2-((S)-2-((S)-3-(1H-indol-3-yl)-2-(2-(thiophen-2-yl)acetamido)propanamido)-3-(1H-indol-3-yl)-2-methylpropanamido)-5-guanidinopentanoyl)pyrrolidine-2-carboxamido)-5-guanidinopentanoic acid assessed as thrombin-mediated metabolite formation at 1 mM after 120 mins by RP-HPLC analysis; type: ADME; conditions: 2 h, 1000 µM
[7] = molecular target: Neuromedin-U receptor 2 (Homo sapiens) (UniProt Q9GZQ4); experiment: Agonist activity at human NMUR2 expressed in CHO cells assessed as induction of Ca2+ flux at 0.1 uM after 18 hrs by Fluo-4 AM dye based FLIPR assay relative to NMU; type: functional, cell-based; how it was run: as §1

Neuromedin-U receptor 2 (Homo sapiens), sequence (Q9GZQ4 whole entry): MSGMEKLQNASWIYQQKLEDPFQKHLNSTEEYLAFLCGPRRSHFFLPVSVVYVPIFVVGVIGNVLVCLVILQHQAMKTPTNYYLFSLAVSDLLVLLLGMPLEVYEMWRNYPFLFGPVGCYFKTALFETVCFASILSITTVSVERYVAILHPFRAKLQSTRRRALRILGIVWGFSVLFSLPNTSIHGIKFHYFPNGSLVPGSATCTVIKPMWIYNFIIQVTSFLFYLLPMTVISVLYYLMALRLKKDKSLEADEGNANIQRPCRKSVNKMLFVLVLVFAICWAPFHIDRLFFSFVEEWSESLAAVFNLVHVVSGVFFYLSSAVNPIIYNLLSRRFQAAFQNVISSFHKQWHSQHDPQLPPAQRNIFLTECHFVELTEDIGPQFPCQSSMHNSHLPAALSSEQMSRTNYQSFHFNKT

O=C(Cc1cccs1)N[C@@H](Cc1c[nH]c2ccccc12)C(=O)N[C@@H](Cc1c[nH]c2ccccc12)C(=O)O
Drug metabolism (Serum): Metabolite_Detected

CC(C)C[C@H](NC(=O)[C@H](Cc1ccccc1)NC(=O)[C@H](Cc1ccc(O)cc1)NC(=O)CNC(=O)[C@H](CCCCN)NC(=O)[C@H](CO)NC(=O)[C@H](CCC(N)=O)NC(=O)CNC(=O)[C@@H](NC(=O)[C@H](CO)NC(=O)[C@@H]1CCCN1C(=O)[C@H](CO)NC(=O)[C@H](CCC(N)=O)NC(=O)[C@H](Cc1ccc(O)cc1)NC(=O)[C@H](CCC(=O)O)NC(=O)[C@H](C)NC(=O)[C@H](CCCCN)NC(=O)[C@@H](N)Cc1ccccc1)C(C)C)C(=O)N[C@@H](Cc1ccccc1)C(=O)N[C@@H](CCCNC(=N)N)C(=O)N1CCC[C@H]1C(=O)N[C@@H](CCCNC(=N)N)C(=O)N[C@@H](CC(N)=O)C(N)=O (H-FKAEYQSPSVGQSKGYFLFRPRN-NH2)
EC50 (Neuromedin-U receptor 1): 0.42 nM

N=C(N)NCCC[C@H](NC(=O)[C@@H]1CCCN1C(=O)[C@H](CCCNC(=N)N)NC(=O)[C@H](Cc1c[nH]c2ccccc12)NC(=O)[C@H](Cc1c[nH]c2ccccc12)NC(=O)Cc1cccs1)C(=O)O ({Acetyl(2-thienyl)}-WWRPR-OH)
Drug metabolism (Serum): Metabolite_Detected | remaining at 2 h, 1000 µM (Rattus norvegicus): 52%

COc1ccc(C[C@H](NC(=O)[C@H](Cc2c[nH]c3ccccc23)NC(=O)Cc2cccs2)C(=O)N[C@@H](CCCNC(=N)N)C(=O)N2CCC[C@H]2C(=O)N[C@@H](CCCNC(=N)N)C(=O)N[C@@H](CC(N)=O)C(N)=O)cc1 ({Acetyl(2-thienyl)}-WY(Me)RPRN-NH2)
Activity [1]: inactive

N=C(N)NCCC[C@H](NC(=O)[C@@H]1CCCN1C(=O)[C@H](CCCNC(=N)N)NC(=O)[C@H](Cc1cccc2ccccc12)NC(=O)[C@H](Cc1c[nH]c2ccccc12)NC(=O)Cc1cccs1)C(=O)N[C@@H](CC(N)=O)C(N)=O ({Acetyl(2-thienyl)}-W[1Nal]RPRN-NH2)
Activity [1]: inactive

N=C(N)NCCC[C@H](NC(=O)[C@@H]1CCCN1C(=O)[C@H](CCCNC(=N)N)NC(=O)[C@H](Cc1ccc(-c2ccccc2)cc1)NC(=O)[C@H](Cc1c[nH]c2ccccc12)NC(=O)Cc1cccs1)C(=O)N[C@@H](CC(N)=O)C(N)=O ({Acetyl(2-thienyl)}-W[Bip]RPRN-NH2)
Activity [1]: inactive | Activity [2]: Active

N=C(N)NCCC[C@H](NC(=O)[C@@H]1CCCN1C(=O)[C@H](CCCNC(=N)N)NC(=O)[C@H](Cc1ccc(C(=O)c2ccccc2)cc1)NC(=O)[C@H](Cc1c[nH]c2ccccc12)NC(=O)Cc1cccs1)C(=O)N[C@@H](CC(N)=O)C(N)=O ({Acetyl(2-thienyl)}-W[Bpa]RPRN-NH2)
Activity [1]: inactive | Activity [2]: Active

N=C(N)NCCC[C@H](NC(=O)[C@@H]1CCCN1C(=O)[C@H](CCCNC(=N)N)NC(=O)[C@H](Cc1csc2ccccc12)NC(=O)[C@H](Cc1c[nH]c2ccccc12)NC(=O)Cc1cccs1)C(=O)N[C@@H](CC(N)=O)C(N)=O ({Acetyl(2-thienyl)}-W[Bta]RPRN-NH2)
Activity [3]: Active

N=C(N)NCCC[C@H](NC(=O)[C@@H]1CCCN1C(=O)[C@H](CCCNC(=N)N)NC(=O)[C@@H](NC(=O)[C@H](Cc1c[nH]c2ccccc12)NC(=O)Cc1cccs1)C(c1ccccc1)c1ccccc1)C(=O)N[C@@H](CC(N)=O)C(N)=O ({Acetyl(2-thienyl)}-W[Dip]RPRN-NH2)
Activity [4]: inactive | Activity [5]: inactive

N=C(N)NCCC[C@H](NC(=O)[C@@H]1CCCN1C(=O)[C@H](CCCNC(=N)N)NC(=O)[C@H](Cc1ccccc1F)NC(=O)[C@H](Cc1c[nH]c2ccccc12)NC(=O)Cc1cccs1)C(=O)N[C@@H](CC(N)=O)C(N)=O ({Acetyl(2-thienyl)}-W[Phe(2-F)]RPRN-NH2)
Activity [6]: Active | Activity [3]: Active

N=C(N)NCCC[C@H](NC(=O)[C@@H]1CCCN1C(=O)[C@H](CCCNC(=N)N)NC(=O)[C@H](Cc1cccc(F)c1)NC(=O)[C@H](Cc1c[nH]c2ccccc12)NC(=O)Cc1cccs1)C(=O)N[C@@H](CC(N)=O)C(N)=O ({Acetyl(2-thienyl)}-W[Phe(3-F)]RPRN-NH2)
Activity [6]: Active | Activity [3]: Active

N=C(N)NCCC[C@H](NC(=O)[C@@H]1CCCN1C(=O)[C@H](CCCNC(=N)N)NC(=O)[C@H](Cc1ccc(Br)cc1)NC(=O)[C@H](Cc1c[nH]c2ccccc12)NC(=O)Cc1cccs1)C(=O)N[C@@H](CC(N)=O)C(N)=O ({Acetyl(2-thienyl)}-W[Phe(4-Br)]RPRN-NH2)
Activity [1]: inactive

N=C(N)NCCC[C@H](NC(=O)[C@@H]1CCCN1C(=O)[C@H](CCCNC(=N)N)NC(=O)[C@H](Cc1ccc(C(F)(F)F)cc1)NC(=O)[C@H](Cc1c[nH]c2ccccc12)NC(=O)Cc1cccs1)C(=O)N[C@@H](CC(N)=O)C(N)=O ({Acetyl(2-thienyl)}-W[Phe(4-CF3)]RPRN-NH2)
Activity [1]: inactive | Activity [2]: Active

N#Cc1ccc(C[C@H](NC(=O)[C@H](Cc2c[nH]c3ccccc23)NC(=O)Cc2cccs2)C(=O)N[C@@H](CCCNC(=N)N)C(=O)N2CCC[C@H]2C(=O)N[C@@H](CCCNC(=N)N)C(=O)N[C@@H](CC(N)=O)C(N)=O)cc1 ({Acetyl(2-thienyl)}-W[Phe(4-CN)]RPRN-NH2)
Activity [1]: inactive

N=C(N)NCCC[C@H](NC(=O)[C@@H]1CCCN1C(=O)[C@H](CCCNC(=N)N)NC(=O)[C@H](Cc1ccc(Cl)cc1)NC(=O)[C@H](Cc1c[nH]c2ccccc12)NC(=O)Cc1cccs1)C(=O)N[C@@H](CC(N)=O)C(N)=O ({Acetyl(2-thienyl)}-W[Phe(4-Cl)]RPRN-NH2)
Activity [1]: Active

N=C(N)NCCC[C@H](NC(=O)[C@@H]1CCCN1C(=O)[C@H](CCCNC(=N)N)NC(=O)[C@H](Cc1ccc([N+](=O)[O-])cc1)NC(=O)[C@H](Cc1c[nH]c2ccccc12)NC(=O)Cc1cccs1)C(=O)N[C@@H](CC(N)=O)C(N)=O ({Acetyl(2-thienyl)}-W[Phe(4-NO2)]RPRN-NH2)
Activity [1]: inactive

C[C@@](Cc1c[nH]c2ccccc12)(NC(=O)[C@H](Cc1c[nH]c2ccccc12)NC(=O)Cc1cccs1)C(=O)N[C@@H](CCCNC(=N)N)C(=O)N1CCC[C@H]1C(=O)N[C@@H](CCCNC(=N)N)C(=O)O ({Acetyl(2-thienyl)}-W[αMeW]RPR-OH)
Drug metabolism (Prothrombin): Metabolite_Detected | Activity [7]: inactive | Activity [3]: Active | remaining at 2 h, 1000 µM (Rattus norvegicus): 101%
